Data on 13 molecules can be found in article PMC9494671 (ACS Omega, 2022).

As usually defined, the IC50 is the midpoint of a concentration-inhibition curve.

In data set [1] the test system is Epitheloid cervix carcinoma cell line (HeLa). The experiment in a line: MTT cytotoxicity assay, HeLa. The data set is classed as cell-based, human. The conditions noted are these: for IC50: Homo sapiens, 24 h, read-out: IC50 (μM) HeLa. Put shortly:
(§1)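 Cells grown in RPMI-1640 with 10% FBS, penicillin 100 units/mL and streptomycin 100 μg/mL at 37 °C, 5% CO2. Seeded at 1.0 × 10^4 cells/well for 48 h, then exposed to a range of test compound concentrations for 24 h, with CA-4 as positive control. MTT (5 mg/mL solution) added for 4 h, formazan dissolved in DMSO, absorbance read at 570 nm. IC50 = 50% growth inhibition, mean ± SD.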

In data set [2] the test system is tubulin. The experiment in a line: In vitro tubulin polymerization inhibition assay. Type of data set: biochemical. Conditions: read-out: IC50 (μM) tubulin polymerization inhibition; 4 mg/mL tubulin, 37 °C, OD340, mean ± SD from three independent experiments.
Data set [3] relates to Human hepatocellular carcinoma cell line (HepG2). The experiment in a line: MTT cytotoxicity assay, HepG2. The data set is classed as cell-based. Conditions: for IC50: Homo sapiens, HepG2, 24 h, read-out: IC50 (μM) HePG2; for cytotoxic activity, class in words, HepG2: MTT assay. Put shortly:
as §1

Data set [4] concerns Human breast adenocarcinoma cell line (MCF-7). The experiment in a line: MTT cytotoxicity assay, MCF-7. The data set is classed as cell-based. The conditions noted are these: for IC50: Homo sapiens, MCF7, 24 h, read-out: IC50 (μM) MCF-7. Put shortly: as §1
In general terms: Tetrazolium assays rely on reduction of a dye to a coloured formazan, in cell work by metabolically active cells.

For data set [5], the system named is Human colorectal carcinoma cell line (HCT-116). The experiment in a line: MTT cytotoxicity assay, HCT-116. The conditions noted are these: for IC50: Homo sapiens, HCT-116, 24 h, read-out: IC50 (μM) HCT-116; for cytotoxic activity, class in words, HCT-116: MTT assay. The data set is classed as cell-based. A digest of the protocol: as §1
For data set [6], the system named is HepG2, HCT-116, MCF-7, and HeLa cell lines. The experiment in a line: MTT cytotoxicity assay, statements over the four tested cell lines. The data set is classed as cell-based, human. The conditions noted are these: all tested cell lines. A digest of the protocol:
as §1

For data set [7] the following is noted: cited from earlier work.

The structures appear in SMILES notation.

As to `COc1cc(-c2csc(NC(=O)CNc3ccc(Br)c(C(F)(F)F)c3)n2)cc(OC)c1OC` [Compound 7d, 2-((4-Bromo-3-(trifluoromethyl)phenyl)amino)-N-(4-(3,4,5-trimethoxyphenyl)thiazol-2-yl)acetamide], the IC50 is 29.8 ± 1.5 µM in data set [1]; 3.42 ± 0.21 µM in data set [2]; 28.1 ± 1.4 µM in data set [3]; 41.4 ± 2.1 µM in data set [4]; 33.1 ± 1.7 µM in data set [5].
Take `COc1cc(-c2csc(NC(=O)CNCCO)n2)cc(OC)c1OC` [Compound 5a, 2-((2-Hydroxyethyl)amino)-N-(4-(3,4,5-trimethoxyphenyl)thiazol-2-yl)acetamide]: the IC50 in data set [1] was found to be 50.9 ± 2.5 µM; in data set [3], 22 ± 1.1 µM; in data set [4] it was 30 ± 1.5 µM; in data set [5], 29.4 ± 1.5 µM. The “cytotoxic effect, class in words, tested cell lines” value (shortened to “cytotoxic effect, class in words”) in data set [6] is “moderate (21–50 (moderate))”.
The like results for `COc1cc(-c2csc(NC(=O)NCCCl)n2)cc(OC)c1OC` [Compound 11, 1-(2-Chloroethyl)-3-(4-(3,4,5-trimethoxyphenyl)thiazol-2-yl)urea] were, in that order, 89.9 ± 4.5 µM, 93 ± 4.6 µM, 95.8 ± 4.8 µM, 86.7 ± 4.3 µM and “weak (51–100 (weak))”.
In the case of `COc1ccc(/C=C\c2cc(OC)c(OC)c(OC)c2)cc1O` [CA-4, combretastatin A-4, reference compound], the IC50 is 5.57 ± 0.3 µM in data set [1]; […] in data set [2]; 4.5 ± 0.2 µM in data set [3]; 4.17 ± 0.2 µM in data set [4]; 5.23 ± 0.3 µM in data set [5]. In addition, the solubility in water entry in data set [7] was “weakly soluble in water”.
`CCN1CCN(CCNC(=O)Nc2nc(-c3cc(OC)c(OC)c(OC)c3)cs2)CC1` [Compound 13a, 1-(2-(4-Ethylpiperazin-1-yl)ethyl)-3-(4-(3,4,5-trimethoxyphenyl)thiazol-2-yl)urea]: the IC50 in data set [1] came out at 32.4 ± 1.6 µM; in data set [2], 5.11 ± 0.31 µM; in data set [3] it was 14.2 ± 0.7 µM; in data set [4], 16.9 ± 0.8 µM; in data set [5], 20.1 ± 1 µM. Further, the “cytotoxic activity, class in words, HeLa” value in data set [1] (MTT assay) was “moderate (21–50 (moderate))”. The “cytotoxic activity, class in words, HepG2” value in data set [3] is “strong (11–20 (strong))”. In data set [4] (MTT assay), the “cytotoxic activity, class in words, MCF-7” value was “strong (11–20 (strong))”. Also, the “cytotoxic activity, class in words, HCT-116” value in data set [5] is given as “strong (11–20 (strong))”.
In the case of `COc1cc(-c2csc(NC(=O)CNC(C)C)n2)cc(OC)c1OC` [Compound 5c, 2-(Isopropylamino)-N-(4-(3,4,5-trimethoxyphenyl)thiazol-2-yl)acetamide], the IC50 in data set [1] was 16 ± 0.8 µM; in data set [2] it was 2.95 ± 0.18 µM; in data set [3] it was 11.9 ± 0.6 µM; in data set [4], 15.5 ± 0.8 µM; in data set [5], 12.9 ± 0.6 µM. Besides, the “cytotoxic effect, class in words” value in data set [6] is recorded as “strong (11–20 (strong))”.
On to `COc1cc(-c2csc(Nc3csc(N)n3)n2)cc(OC)c1OC` [Compound 10, N^4-(4-(3,4,5-Trimethoxyphenyl)thiazol-2-yl)thiazole-2,4-diamine], for which the IC50 came to 48 ± 2.4 µM in data set [1], 49.6 ± 2.5 µM in data set [3], 60.6 ± 3 µM in data set [4] and 55.3 ± 2.8 µM in data set [5]. For the same molecule, the “cytotoxic effect, class in words” value in data set [6] was “moderate-to-weak”.
As for `COc1cc(-c2csc(NC(=O)CN/N=C3\C(=O)Nc4ccc(Cl)cc43)n2)cc(OC)c1OC` [Compound 9a, (Z)-2-(2-(5-Chloro-2-oxoindolin-3-ylidene)hydrazinyl)-N-(4-(3,4,5-trimethoxyphenyl)thiazol-2-yl)acetamide], the IC50 in data set [1] is 10.6 ± 0.5 µM; in data set [2], 2.38 ± 0.14 µM; in data set [3] it was 7.32 ± 0.4 µM; in data set [4] it was 9.8 ± 0.5 µM; in data set [5], 10.1 ± 0.5 µM.
As to `COc1cc(-c2csc(NC(=O)CCl)n2)cc(OC)c1OC` [Compound 4, 2-Chloro-N-(4-(3,4,5-trimethoxyphenyl)thiazol-2-yl)acetamide], the half-maximal inhibitory concentration (IC50) worked out at 76.9 ± 3.8 µM in data set [1], 62.6 ± 3.1 µM in data set [3], 62.9 ± 3.1 µM in data set [4] and 69 ± 3.5 µM in data set [5]. In addition, the “cytotoxic effect, class in words” value in data set [6] is “weak (51–100 (weak))”.
`COc1cc(-c2csc(NC(=O)CN/N=C3\C(=O)Nc4ccc(C)cc43)n2)cc(OC)c1OC` [Compound 9b, (Z)-2-(2-(5-Methyl-2-oxoindolin-3-ylidene)hydrazinyl)-N-(4-(3,4,5-trimethoxyphenyl)thiazol-2-yl)acetamide]: the half-inhibitory concentration (IC50) was 13.4 ± 0.7 µM in data set [1]; 4.21 ± 0.26 µM in data set [2]; 8.04 ± 0.4 µM in data set [3]; 11.6 ± 0.6 µM in data set [4]; 9.93 ± 0.5 µM in data set [5].
Turning to `COc1cc(-c2csc(NC(=O)CN3CCOCC3)n2)cc(OC)c1OC` [Compound 6e, 2-Morpholino-N-(4-(3,4,5-trimethoxyphenyl)thiazol-2-yl)acetamide], the IC50 in data set [1] was determined as 58.8 ± 2.9 µM; in data set [2] it was 3.72 ± 0.23 µM; in data set [3], 19.8 ± 1 µM; in data set [4], 39.1 ± 2 µM; in data set [5], 18 ± 0.9 µM. In addition, the “cytotoxic activity, class in words, HepG2” value in data set [3] was “strong (11–20 (strong))”. For the same molecule, the “cytotoxic activity, class in words, HCT-116” value in data set [5] was “strong (11–20 (strong))”.
As to `COc1cc(-c2csc(NC(=O)CN3CCN(c4ccc(F)cc4)CC3)n2)cc(OC)c1OC` [Compound 6d, 2-(4-(4-Fluorophenyl)piperazin-1-yl)-N-(4-(3,4,5-trimethoxyphenyl)thiazol-2-yl)acetamide], the IC50 came to 18.7 ± 0.9 µM in data set [1]; 5 ± 0.3 µM in data set [2]; 4.03 ± 0.2 µM in data set [3]; 9.64 ± 0.5 µM in data set [4]; 15.7 ± 0.8 µM in data set [5].
Take `COc1cc(-c2csc(NC(=O)CNc3ccc([N+](=O)[O-])cc3)n2)cc(OC)c1OC` [Compound 7c, 2-((4-Nitrophenyl)amino)-N-(4-(3,4,5-trimethoxyphenyl)thiazol-2-yl)acetamide]: the IC50 in data set [1] was found to be 9.85 ± 0.5 µM; in data set [2] it was 2 ± 0.12 µM; in data set [3], 6.26 ± 0.3 µM; in data set [4], 10 ± 0.5 µM; in data set [5] it was 7.3 ± 0.4 µM.
